{
  "source": "ChEMBL document CHEMBL4376872",
  "about": "“Scaffold Hopping of Natural Product Evodiamine: Discovery of a Novel Antitumor Scaffold with Excellent Potency against Colon Cancer” (J Med Chem, 2020)",
  "key": {"[1]": {"target": "Lysine-specific demethylase 6B (Homo sapiens) (UniProt O15054)", "sequence (O15054 whole entry)": "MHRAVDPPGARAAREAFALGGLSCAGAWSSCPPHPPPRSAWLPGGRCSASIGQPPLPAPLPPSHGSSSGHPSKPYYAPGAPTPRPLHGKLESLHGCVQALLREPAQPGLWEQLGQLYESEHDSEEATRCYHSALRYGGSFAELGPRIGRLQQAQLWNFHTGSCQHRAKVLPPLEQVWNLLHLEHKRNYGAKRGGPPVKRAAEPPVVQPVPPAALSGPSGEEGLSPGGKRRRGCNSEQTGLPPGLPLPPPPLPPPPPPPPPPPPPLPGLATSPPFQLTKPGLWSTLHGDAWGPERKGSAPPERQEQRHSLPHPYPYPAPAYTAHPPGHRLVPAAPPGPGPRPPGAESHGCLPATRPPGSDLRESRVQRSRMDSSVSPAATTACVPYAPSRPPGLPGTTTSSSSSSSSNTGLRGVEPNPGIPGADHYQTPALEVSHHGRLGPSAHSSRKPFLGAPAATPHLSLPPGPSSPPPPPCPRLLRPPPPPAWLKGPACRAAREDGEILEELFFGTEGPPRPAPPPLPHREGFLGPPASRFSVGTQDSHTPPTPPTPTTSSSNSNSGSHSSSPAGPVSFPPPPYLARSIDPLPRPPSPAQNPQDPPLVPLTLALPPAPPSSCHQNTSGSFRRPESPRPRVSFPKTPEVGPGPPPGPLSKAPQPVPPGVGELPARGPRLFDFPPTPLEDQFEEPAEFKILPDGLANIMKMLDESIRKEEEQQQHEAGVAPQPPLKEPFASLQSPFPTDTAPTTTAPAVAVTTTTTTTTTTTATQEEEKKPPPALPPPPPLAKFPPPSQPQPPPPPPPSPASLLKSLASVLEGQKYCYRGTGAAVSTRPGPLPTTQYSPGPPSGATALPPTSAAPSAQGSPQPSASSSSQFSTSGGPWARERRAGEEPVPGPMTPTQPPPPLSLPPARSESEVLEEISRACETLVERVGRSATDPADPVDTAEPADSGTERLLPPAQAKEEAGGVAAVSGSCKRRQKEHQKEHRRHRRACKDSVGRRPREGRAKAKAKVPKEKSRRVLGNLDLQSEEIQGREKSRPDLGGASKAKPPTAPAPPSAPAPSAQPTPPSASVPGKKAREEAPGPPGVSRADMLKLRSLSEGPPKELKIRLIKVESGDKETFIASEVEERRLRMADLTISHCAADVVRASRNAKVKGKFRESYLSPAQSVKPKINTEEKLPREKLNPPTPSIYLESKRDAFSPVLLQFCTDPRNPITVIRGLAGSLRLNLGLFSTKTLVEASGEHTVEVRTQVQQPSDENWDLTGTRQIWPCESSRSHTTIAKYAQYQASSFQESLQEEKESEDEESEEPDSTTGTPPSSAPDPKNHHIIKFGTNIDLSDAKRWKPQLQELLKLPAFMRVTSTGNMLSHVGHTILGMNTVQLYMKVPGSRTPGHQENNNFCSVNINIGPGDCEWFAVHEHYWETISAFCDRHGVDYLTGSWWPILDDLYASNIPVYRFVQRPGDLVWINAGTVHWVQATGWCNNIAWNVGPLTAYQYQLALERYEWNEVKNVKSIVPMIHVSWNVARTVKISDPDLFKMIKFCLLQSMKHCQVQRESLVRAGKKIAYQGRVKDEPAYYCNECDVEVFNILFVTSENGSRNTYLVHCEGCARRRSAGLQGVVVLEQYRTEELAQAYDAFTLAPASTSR", "experiment": "Inhibition of JMJD3 (unknown origin) using biotinylated histone H3 peptide as substrate at 5 uM incubated for 60 mins by AlphaScreen assay relative to control"}, "Homo sapiens [2]": {"species_on_record": "Homo sapiens", "experiment": "Inhibition of PDE4D7 (unknown origin) using FAM-cAMP as substrate at 5 uM incubated for 1 hr by fluorescence polarization assay relative to control"}, "Homo sapiens [3]": {"species_on_record": "Homo sapiens", "experiment": "Inhibition of PDE4A1A (unknown origin) using FAM-cAMP as substrate at 5 uM incubated for 1 hr by fluorescence polarization assay relative to control"}, "[4]": {"target": "PI3-kinase p110-alpha/p85-alpha (Homo sapiens) (UniProt P27986+P42336)", "experiment": "Inhibition of PI3K p110alpha/p85alpha (unknown origin) using PI3K lipid as substrate at 5 uM incubated for 40 mins in presence of 2.5 uM ATP by kinase-Glo luminescence assay relative to control", "assay_type": "protein-complex assay"}, "A549": {"test_system": "A549", "experiment": "Antiproliferative activity against human A549 cells assessed as reduction in cell viability incubated for 72 hrs by CCK8 assay", "assay_type": "functional, cell-based", "settings": "A549, 72 h"}, "[5]": {"target": "Poly [ADP-ribose] polymerase 1 (Homo sapiens) (UniProt P09874)", "experiment": "Inhibition of PARP1 (unknown origin) using biotin-NAD+, NAD+ and sIDNA as substrate at 5 uM incubated for 1 hr by ELISA relative to control"}, "[6]": {"target": "Matrix metalloproteinase-9 (Homo sapiens) (UniProt P14780)", "experiment": "Inhibition of MMP9 (unknown origin) using Mca-PLGLDpaAR as substrate at 5 uM preincubated with enzyme for 2 hrs followed by incubation with substrate for 15 mins by fluorescence based analysis relative to control"}, "[7]": {"experiment": "Aqueous solubility of compound at pH 7.4", "assay_type": "physicochemical"}, "[8]": {"target": "DNMT3A2/3L complex (Homo sapiens) (UniProt Q9Y6K1+Q9UJW3)", "experiment": "Inhibition of DNMT3a/3L (unknown origin) using poly(dIdC) as substrate at 5 uM incubated for 3 hrs in presence of 20 uM SAM by fluorescence analysis", "assay_type": "protein-complex assay"}, "HCT-116 [9]": {"test_system": "HCT-116", "experiment": "Antiproliferative activity against human HCT116 cells assessed as reduction in cell viability incubated for 72 hrs by CCK8 assay", "assay_type": "functional, cell-based", "settings": "HCT-116, 72 h"}, "[10]": {"experiment": "Antiproliferative activity against human MV-3 cells assessed as reduction in cell viability incubated for 72 hrs by CCK8 assay", "assay_type": "functional, cell-based", "settings": "MV-3, 72 h"}, "HCT-116 [11]": {"test_system": "HCT-116", "experiment": "Antitumor activity against human HCT116 cells xenografted in mouse assessed as reduction in tumor growth at 4 mg/kg, ip bid for 21 days administration starting from 10 days after tumor cell implantation measured every 2 or 4 days till the end of the treatment period relative to control", "assay_type": "functional", "settings": "HCT-116, ip, read-out: TGI", "outline": "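HCT116 xenografts in nude mice; intraperitoneal dosing on 21 consecutive days; tumour growth inhibition (TGI) versus untreated control, with body weight recorded. n = 6 mice per group; mean ± SEM; significance by Student's t test versus control.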"}, "HCT-116 [12]": {"test_system": "HCT-116", "experiment": "Cell cycle arrest in human HCT116 cells assessed as accumulation in G2 phase at 12 nM incubated for 24 hrs by propidium iodide staining based flow cytometry (reference value: 12.52 %)", "assay_type": "functional"}, "HCT-116 [13]": {"test_system": "HCT-116", "experiment": "Cell cycle arrest in human HCT116 cells assessed as accumulation in G2 phase at 4 nM incubated for 24 hrs by propidium iodide staining based flow cytometry (reference value: 12.52 %)", "assay_type": "functional"}, "[14]": {"experiment": "Antiproliferative activity against human SW579 cells assessed as reduction in cell viability incubated for 72 hrs by CCK8 assay", "assay_type": "functional, cell-based", "settings": "SW579, 72 h"}, "HCT-116 [15]": {"test_system": "HCT-116", "experiment": "Induction of apoptosis in human HCT116 cells incubated for 24 hrs by annexin V-FITC and propidium iodide staining based flow cytometry", "assay_type": "functional, cell-based"}, "[16]": {"target": "3',5'-cyclic-AMP phosphodiesterase 4A (Homo sapiens) (UniProt P27815)", "experiment": "Inhibition of PDE4A4 (unknown origin) using FAM-cAMP as substrate at 5 uM incubated for 1 hr by fluorescence polarization assay relative to control"}, "HCT-116 [17]": {"test_system": "HCT-116", "experiment": "Cell cycle arrest in human HCT116 cells assessed as accumulation in S phase at 12 nM incubated for 24 hrs by propidium iodide staining based flow cytometry (reference value: 42.31 %)", "assay_type": "functional"}, "NCI-H446": {"test_system": "NCI-H446", "experiment": "Antiproliferative activity against human NCI-H446 cells assessed as reduction in cell viability incubated for 72 hrs by CCK8 assay", "assay_type": "functional, cell-based", "settings": "NCI-H446, 72 h"}, "HCT-116 [18]": {"test_system": "HCT-116", "experiment": "Cell cycle arrest in human HCT116 cells assessed as accumulation in S phase at 36 nM incubated for 24 hrs by propidium iodide staining based flow cytometry (reference value: 42.31 %)", "assay_type": "functional"}, "[19]": {"target": "DNA topoisomerase 2-alpha (Homo sapiens) (UniProt P11388)", "sequence (P11388 whole entry)": "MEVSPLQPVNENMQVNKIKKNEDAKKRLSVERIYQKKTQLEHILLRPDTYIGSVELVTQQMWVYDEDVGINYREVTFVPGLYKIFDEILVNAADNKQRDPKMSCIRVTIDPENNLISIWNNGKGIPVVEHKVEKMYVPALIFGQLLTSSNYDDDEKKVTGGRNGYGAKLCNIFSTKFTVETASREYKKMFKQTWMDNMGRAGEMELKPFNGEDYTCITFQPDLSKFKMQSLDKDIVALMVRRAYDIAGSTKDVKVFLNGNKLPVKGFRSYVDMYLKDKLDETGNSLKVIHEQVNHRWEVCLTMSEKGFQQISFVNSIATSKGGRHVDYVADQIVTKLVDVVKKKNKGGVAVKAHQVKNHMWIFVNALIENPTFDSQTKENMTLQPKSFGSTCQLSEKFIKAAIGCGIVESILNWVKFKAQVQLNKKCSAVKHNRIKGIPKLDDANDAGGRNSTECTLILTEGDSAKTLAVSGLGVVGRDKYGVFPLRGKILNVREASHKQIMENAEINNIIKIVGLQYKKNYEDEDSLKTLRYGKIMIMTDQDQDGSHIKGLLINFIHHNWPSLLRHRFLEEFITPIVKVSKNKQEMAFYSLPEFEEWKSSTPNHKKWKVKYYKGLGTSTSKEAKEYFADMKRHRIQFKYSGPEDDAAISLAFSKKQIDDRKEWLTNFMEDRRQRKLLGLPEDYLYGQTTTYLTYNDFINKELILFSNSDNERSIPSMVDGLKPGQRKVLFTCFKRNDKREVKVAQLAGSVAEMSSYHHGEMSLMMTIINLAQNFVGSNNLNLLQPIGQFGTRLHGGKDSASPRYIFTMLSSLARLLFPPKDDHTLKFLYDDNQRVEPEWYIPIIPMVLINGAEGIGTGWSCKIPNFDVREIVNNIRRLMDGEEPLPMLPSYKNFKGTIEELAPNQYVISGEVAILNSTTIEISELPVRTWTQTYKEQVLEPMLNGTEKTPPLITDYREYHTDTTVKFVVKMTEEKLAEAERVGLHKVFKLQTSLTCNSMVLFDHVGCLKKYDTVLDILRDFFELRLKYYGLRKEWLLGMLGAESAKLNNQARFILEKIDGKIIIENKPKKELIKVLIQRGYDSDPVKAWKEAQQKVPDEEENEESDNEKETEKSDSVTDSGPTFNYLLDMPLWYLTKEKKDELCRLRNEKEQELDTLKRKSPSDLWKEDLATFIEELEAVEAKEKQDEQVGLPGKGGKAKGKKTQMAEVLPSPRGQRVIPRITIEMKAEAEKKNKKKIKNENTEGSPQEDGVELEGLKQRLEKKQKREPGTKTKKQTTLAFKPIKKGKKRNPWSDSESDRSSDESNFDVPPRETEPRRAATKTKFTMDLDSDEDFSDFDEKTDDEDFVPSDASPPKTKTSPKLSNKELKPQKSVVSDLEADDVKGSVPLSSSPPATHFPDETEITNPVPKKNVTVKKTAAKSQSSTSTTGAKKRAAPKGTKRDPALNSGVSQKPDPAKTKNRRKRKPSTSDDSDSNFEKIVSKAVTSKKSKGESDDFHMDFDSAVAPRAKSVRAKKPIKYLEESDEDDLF", "experiment": "Inhibition of human Top2alpha assessed as decrease in relaxation of supercoiled pBR322 plasmid DNA at 100 uM using supercoiled pBR322 plasmid DNA as substrate incubated for 30 mins by agarose gel electrophoresis analysis"}, "HCT-116 [20]": {"test_system": "HCT-116", "experiment": "Cell cycle arrest in human HCT116 cells assessed as accumulation in G2 phase at 36 nM incubated for 24 hrs by propidium iodide staining based flow cytometry (reference value: 12.52 %)", "assay_type": "functional"}, "HCT-116 [21]": {"test_system": "HCT-116", "experiment": "Cell cycle arrest in human HCT116 cells assessed as accumulation in G1 phase at 12 nM incubated for 24 hrs by propidium iodide staining based flow cytometry (reference value: 45.18 %)", "assay_type": "functional"}, "[22]": {"target": "Tyrosine-protein phosphatase non-receptor type 11 (Homo sapiens) (UniProt Q06124)", "experiment": "Inhibition of SHP2 (unknown origin) using DiFMUP as substrate at 5 uM incubated for 30 mins by fluorescence based analysis"}, "[23]": {"target": "Serine/threonine-protein kinase PLK1 (Homo sapiens) (UniProt P53350)", "sequence (P53350 whole entry)": "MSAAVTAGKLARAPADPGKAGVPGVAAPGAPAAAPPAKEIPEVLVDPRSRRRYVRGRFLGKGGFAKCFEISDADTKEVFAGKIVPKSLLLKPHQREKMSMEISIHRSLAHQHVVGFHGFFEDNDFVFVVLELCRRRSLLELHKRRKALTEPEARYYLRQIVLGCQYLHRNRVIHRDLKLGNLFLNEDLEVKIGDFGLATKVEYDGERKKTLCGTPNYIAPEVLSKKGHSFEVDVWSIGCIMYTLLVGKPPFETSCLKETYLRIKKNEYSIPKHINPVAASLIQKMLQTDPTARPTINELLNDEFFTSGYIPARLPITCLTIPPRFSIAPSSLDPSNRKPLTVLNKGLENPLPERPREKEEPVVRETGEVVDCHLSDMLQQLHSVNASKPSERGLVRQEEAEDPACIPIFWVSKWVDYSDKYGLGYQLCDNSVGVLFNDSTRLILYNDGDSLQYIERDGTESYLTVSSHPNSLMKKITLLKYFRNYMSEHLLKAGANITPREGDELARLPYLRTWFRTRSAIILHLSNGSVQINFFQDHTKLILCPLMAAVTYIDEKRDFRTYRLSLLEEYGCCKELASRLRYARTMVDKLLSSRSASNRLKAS", "experiment": "Inhibition of PLK1 (unknown origin) using PLK1 peptide as substrate at 5 uM incubated for 40 mins in presence of 10 uM ATP by kiase-Glo luminescence assay relative to control"}, "[24]": {"target": "Poly [ADP-ribose] polymerase tankyrase-2 (Homo sapiens) (UniProt Q9H2K2)", "sequence (Q9H2K2 whole entry)": "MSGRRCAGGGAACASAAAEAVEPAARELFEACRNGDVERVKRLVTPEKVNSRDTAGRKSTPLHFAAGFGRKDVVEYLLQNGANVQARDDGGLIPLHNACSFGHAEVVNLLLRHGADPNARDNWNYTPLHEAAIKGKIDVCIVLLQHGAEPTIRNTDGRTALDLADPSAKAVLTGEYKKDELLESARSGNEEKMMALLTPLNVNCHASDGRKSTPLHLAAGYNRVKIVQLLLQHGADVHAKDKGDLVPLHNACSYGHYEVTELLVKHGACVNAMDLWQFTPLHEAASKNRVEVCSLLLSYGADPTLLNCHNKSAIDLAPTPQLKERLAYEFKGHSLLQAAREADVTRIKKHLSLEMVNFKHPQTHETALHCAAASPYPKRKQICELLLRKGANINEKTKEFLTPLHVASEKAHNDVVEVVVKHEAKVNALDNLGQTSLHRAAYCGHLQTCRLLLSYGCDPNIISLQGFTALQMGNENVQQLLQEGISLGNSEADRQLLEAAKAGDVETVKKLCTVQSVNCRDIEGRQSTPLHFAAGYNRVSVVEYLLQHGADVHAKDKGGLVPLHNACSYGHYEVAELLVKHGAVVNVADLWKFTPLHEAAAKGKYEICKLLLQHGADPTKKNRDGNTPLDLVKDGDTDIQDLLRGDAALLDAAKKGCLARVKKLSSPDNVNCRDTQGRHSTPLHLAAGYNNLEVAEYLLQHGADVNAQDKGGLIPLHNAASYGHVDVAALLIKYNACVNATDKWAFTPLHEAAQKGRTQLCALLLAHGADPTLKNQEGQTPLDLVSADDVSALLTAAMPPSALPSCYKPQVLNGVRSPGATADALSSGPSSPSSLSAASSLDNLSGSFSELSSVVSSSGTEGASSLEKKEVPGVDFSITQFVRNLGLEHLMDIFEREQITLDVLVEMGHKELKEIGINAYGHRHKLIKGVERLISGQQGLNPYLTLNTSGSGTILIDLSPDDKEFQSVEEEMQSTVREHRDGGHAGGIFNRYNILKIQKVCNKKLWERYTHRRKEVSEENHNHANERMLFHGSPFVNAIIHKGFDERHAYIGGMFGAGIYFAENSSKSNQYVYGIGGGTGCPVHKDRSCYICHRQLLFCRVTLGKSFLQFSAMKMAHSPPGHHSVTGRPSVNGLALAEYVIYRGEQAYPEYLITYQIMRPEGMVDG", "experiment": "Inhibition of TNKS2 (unknown origin) using biotin-NAD+, NAD+ and sIDNA as substrate at 5 uM incubated for 1 hr by ELISA relative to control"}, "[25]": {"target": "Protein mono-ADP-ribosyltransferase PARP12 (Homo sapiens) (UniProt Q9H0J9)", "experiment": "Inhibition of PARP12 (unknown origin) using biotin-NAD+, NAD+ and sIDNA as substrate at 5 uM incubated for 1 hr by ELISA relative to control"}, "HCT-116 [26]": {"test_system": "HCT-116", "experiment": "Induction of apoptosis in human HCT116 cells at 1 uM incubated for 24 hrs by annexin V-FITC and propidium iodide staining based flow cytometry (reference value: 0.86 %)", "assay_type": "functional"}},
  "note": "pIC50: −log10 of the molar value. Activity calls are given as the source filed them. The calls are words filed in the database; no cut-off is given here.",
  "data": [
    {"molecule": "COc1ccc2c(c1)cc1n2CCN2C(=O)c3cc(F)ccc3N(C)C12", "note": "(stereo not drawn)", "values": [
      {"measurement": "inhibition", "setting": "[1]", "value": "< 20", "unit": "%"},
      {"measurement": "inhibition", "setting": "Homo sapiens [2]", "value": "< 20", "unit": "%"},
      {"measurement": "inhibition", "setting": "Homo sapiens [3]", "value": "< 20", "unit": "%"},
      {"measurement": "inhibition", "setting": "[4]", "value": "< 20", "unit": "%"},
      {"measurement": "pIC50", "setting": "A549", "value": 3.80},
      {"measurement": "inhibition", "setting": "[5]", "value": "< 20", "unit": "%"},
      {"measurement": "inhibition", "setting": "[6]", "value": "< 20", "unit": "%"},
      {"measurement": "solubility", "setting": "[7]", "value": 1.5, "unit": "µg/mL"},
      {"measurement": "inhibition", "setting": "[8]", "value": "< 20", "unit": "%"},
      {"measurement": "pIC50", "setting": "HCT-116 [9]", "value": 8.70},
      {"measurement": "pIC50", "setting": "[10]", "value": 6.40},
      {"measurement": "inhibition in vivo at 4 mg/kg", "setting": "HCT-116 [11]", "value": 37, "unit": "%"},
      {"measurement": "Activity", "setting": "HCT-116 [12]", "value": 35.49, "unit": "%"},
      {"measurement": "Activity", "setting": "HCT-116 [13]", "value": 17.73, "unit": "%"},
      {"measurement": "pIC50", "setting": "[14]", "value": 5.21},
      {"measurement": "Activity", "setting": "HCT-116 [15]", "value": "Dose-dependent effect"},
      {"measurement": "inhibition", "setting": "[16]", "value": "< 20", "unit": "%"},
      {"measurement": "Activity", "setting": "HCT-116 [17]", "value": 40.44, "unit": "%"},
      {"measurement": "pIC50", "setting": "NCI-H446", "value": "< 3.70"},
      {"measurement": "Activity", "setting": "HCT-116 [18]", "value": 14.85, "unit": "%"},
      {"measurement": "inhibition", "setting": "[19]", "value": "inactive"},
      {"measurement": "Activity", "setting": "HCT-116 [20]", "value": 84.13, "unit": "%"},
      {"measurement": "Activity", "setting": "HCT-116 [21]", "value": 24.07, "unit": "%"},
      {"measurement": "inhibition", "setting": "[22]", "value": "< 20", "unit": "%"},
      {"measurement": "inhibition", "setting": "[23]", "value": "< 20", "unit": "%"},
      {"measurement": "inhibition", "setting": "[24]", "value": "< 20", "unit": "%"},
      {"measurement": "inhibition", "setting": "[25]", "value": "< 20", "unit": "%"},
      {"measurement": "Activity", "setting": "HCT-116 [26]", "value": 52, "unit": "%"}
    ]}
  ]
}
